# The list is not random: actives were taken first. Their share in the collection is about 3.7%.
# RAM inhibit: inhibitors of the yeast RAM network, primary screen, dse1pr::URA3 reporter, 5-FOA selection; actives 1.8% (n = 190,000); S. cerevisiae dse1pr::URA3 reporter, 5-FOA growth OD615, 2 d; analog-sensitive cbk1-as2 kinase mutant strain; inhibition, % at 50 µM; AID 868, 2007;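 active = inhibition above a set limit, 3 SD over mean compound inhibition, cut at about 8.4% in these data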;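 also: 0% = DMSO-only wells with no growth and 100% = 10 µM 1-NA-PP1 full growth; inhibition rescues growth on 5-FOA so higher OD means more RAM inhibition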
# Yeast growth inh: growth inhibitors of yeast BB579 in restrictive medium, primary screen, yeast lifespan-shortening project, S. cerevisiae. actives 0.51% (n = 140,000). inhibition, % at 10 µM. OD615, 48 h. AID 804, 2007;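 active = inhibition above a set limit, 3 SD over the mean compound inhibition, cut at about 44% in these data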
#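 Material: Saccharomyces cerevisiae DeaD strain BB579, replicative lifespan model yeast; buffer or medium: CSMM-D restrictive synthetic medium containing dextrose (glucose); compound: 10 µM single dose, DMSO 0.25%; timing: 48 h compound exposure at 30 °C after 4 h preincubation; signal: turbidity as optical density at 615 nm; benchmarks: positive control amphotericin B 10 µg/mL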
# Yeast lifespan up: compounds extending yeast replicative lifespan, primary screen, S. cerevisiae, OD615; S. cerevisiae growth with nicotinamide; deaD strain in restrictive glucose medium; actives 0.68% (n = 130,000); inhibition of the nicotinamide effect, % at 10 µM;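 active = inhibition above a set limit, placed 3 SD over the median of all compounds, cut at about 26% in these data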;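 also: 0% = nicotinamide-treated wells and 100% = cells grown without nicotinamide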
#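 Measured by: optical density (absorbance) at 615 nm; System: modified budding yeast, DeaD strain; Medium: restrictive CSMM-D dextrose medium; Timing: 4 h preincubation then 48 h treatment at 30 °C.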
# Insulin prom inh: inhibitors of insulin promoter-driven GFP, primary screen, imaging, TRM-6 cells, eGFP reporter, cell count. reporter expression induced with tamoxifen. inhibition, % at 2 µM. actives 0.9% (n = 130,000). AID 1273, 2008;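 active = inhibition above the mean plus 3 SD, with well images judged a real hit on visual review, cut at about 60% in these data, passing the limit was not always enough; inconclusive = inhibition over the cutoff but images rejected on review; inactive = inhibition not above the cutoff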
# HMGR II inh: inhibitors of E. faecalis class II HMGR, primary screen, biochemical, Enterococcus faecalis | HMG-CoA reductase (Enterococcus faecalis, mvaE) | actives 0.41% (n = 190,000) | purified E. faecalis HMGR, NADPH absorbance 340 nm kinetic | inhibition, % at 10 µM;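 active = inhibition above a set limit, the median over all tested compounds plus 3 SD, cut at about 9.5% in these data; inconclusive = no clear call, values can overlap the other calls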;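 also: enzyme runs in reverse so mevalonate oxidation gives rising NADPH absorbance; 0% = complete reaction with DMSO and 100% = background rate lacking mevalonate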
# The depositor's hits bear a star; ? = inconclusive; nt = no result shown.
SMILES,RAM inhibit,Yeast growth inh,Yeast lifespan up,Insulin prom inh,HMGR II inh
O=C(C1CC1c1ccccc1)N1CCN(c2cccc(Cl)c2)CC1 (stereo not given),9.5*,-80.2,-8.7,nt,-5.4
O=[N+]([O-])c1cccc(-c2nc(-c3ccccc3)c(-c3cccs3)[nH]2)c1,8.5*,-56.2,-12.2,12.9,1.0
NS(=O)(=O)c1ccc(NC(=O)CSc2nnc(COc3ccccc3Cl)n2C2CC2)cc1,9.5*,-46.5,-4.5,64.9,-1.1
CCC1(CC)N=C(c2ccccc2)C(=S)N1,1.8,nt,nt,-20.0,-3.1
CCCCOc1ccc2c(C)cc(=O)oc2c1OCCCC,8.8*,0.8,nt,6.7,-5.8
CCCCNC(=S)N(Cc1ccco1)Cc1cc2cc3c(cc2[nH]c1=O)OCCO3,8.5*,-9.5,0.3,-62.1,-4.2
Cc1ccc(N2NC3(CCN(C(N)=O)CC3)NC2=O)cc1,-0.5,nt,nt,nt,-6.4
CCOC(=O)Nc1ccc(=O)n(Cc2c(Cl)cccc2Cl)c1,0.0,34.0,-4.5,21.4,-2.5
COc1ccc(C(=O)NC2CCN(C(=S)Nc3cccc(C)c3C)CC2)cc1,8.6*,-48.9,-2.5,16.0,2.2
CCOC(=O)N1CCN(C(=O)CCSCCc2ccncc2)CC1,0.4,-9.0,-3.9,78.6*,-2.4
Cc1ccc(N2C(=O)CC2(C#N)c2ccc(OCc3ccccc3)cc2)cc1 (stereo not given),7.8,-16.0,11.6,34.8,-1.6
O=C(OCC(=O)N1CCN(C(=O)c2ccco2)CC1)c1cc(-c2ccc(Cl)c(Cl)c2Cl)nc2ccccc12,9.5*,-52.1,-6.2,-21.9,1.0
CCCS(=O)(=O)Nc1ccc2cn[nH]c2c1,-0.8,nt,nt,nt,-4.1
Cc1ccccc1Nc1nnc(SCc2nc3ccccc3c(=O)[nH]2)s1,-0.3,nt,nt,nt,13.8*
Cc1csc(SCC(=O)NC23CC4CC(CC(C4)C2)C3)n1,0.4,-59.2,39.0*,-20.0,2.3
COC(=O)C1=C(C)Nc2c(c(=O)n(C)c(=O)n2C)C1c1cccnc1 (stereo not given),-0.7,-37.4,nt,-19.1,13.4*
Cc1ccc(OCc2nnc(SCC(=O)c3ccccc3)n2-c2ccccc2)cc1,9.4*,-35.3,nt,-37.5,-0.6
COc1ccc(S(=O)(=O)N(C)c2ccc(C(=O)N3CCC(C(N)=O)CC3)cc2)cc1,0.9,-6.2,-8.8,4.8,-5.3
CC1(C(=O)NCCCN2CCOCC2)Oc2cccnc2NC1=O (stereo not given),2.7,nt,nt,nt,-0.2
COc1ccc(C)cc1S(=O)(=O)N1CCC(C(=O)NCCc2ccccc2)CC1,0.2,8.5,27.9*,23.5,-5.3
CCOCC(=O)Nc1ccccc1C(=O)O,0.6,nt,nt,nt,3.5
CCCCCCCNC(=O)C1CC(=O)N(C)C(=Nc2ccc(OC)cc2)S1 (stereo not given),9.3*,-27.5,10.2,-70.0,-0.4
COc1ccc(NS(=O)(=O)c2cc(NC(=O)/C=C/c3ccccc3OC)ccc2N2CCCCC2)cc1,10.9*,-63.0,9.1,23.1,-4.3
CC(/C=C/c1ccc(N(C)C)cc1)=N\N=C(/N)SC1CC(=O)N(c2ccc(C(=O)O)cc2)C1=O (stereo not given),9.8*,-14.3,3.0,nt,0.1
C=CCn1c(SCC(=O)NCc2ccc3c(c2)OCO3)nnc1-c1cccnc1,2.3,nt,nt,76.5*,-3.3
SMILES,RAM inhibit,Yeast growth inh,Yeast lifespan up,Insulin prom inh,HMGR II inh
Cc1cc(S(=O)(=O)N(Cc2ccc(C(C)(C)C)cc2)Cc2cccs2)ccc1-n1cnnn1,9.3*,-18.1,3.8,-76.0,-3.0
COC(=O)c1cc(NC(=O)c2ccc(Cn3cc(Cl)cn3)o2)cc(C(=O)OC)c1,1.7,-7.5,4.8,93.3*,-6.4
Clc1ccc2c(N/N=C/c3cccc(Br)c3)ccnc2c1,4.2,-13.1,-7.0,73.0*,1.5
CCC(C)NC(=O)c1ccc([N+](=O)[O-])c(Cl)c1 (stereo not given),2.4,-22.4,5.5,nt,-5.9
CCCC(NS(=O)(=O)c1ccc(C)cc1)C(=O)O (stereo not given),1.4,-41.1,-5.2,-4.1,1.6
O=C(NC1CCCCC1)C1CCN(S(=O)(=O)c2cccc3cccnc23)CC1,1.9,2.5,-7.9,nt,-9.2
Cc1ccccc1OCCn1nc(C(=O)O)c2ccccc2c1=O,0.7,-6.2,-12.9,nt,-6.0
Cn1c(=O)c(=O)n(C)c2cc(S(=O)(=O)N3CCN(Cc4ccccc4)CC3)ccc21,0.8,-16.7,87.9*,nt,7.1
CCOC(=O)c1c(NC(=O)/C=C/C(=O)O)sc(C)c1-c1ccc(Cl)cc1,4.4,nt,nt,nt,0.6
Cc1ccc2occ(C(c3nnnn3Cc3ccccc3)N3CCOCC3)c(=O)c2c1 (stereo not given),2.2,-42.3,26.1*,-34.3,-5.0
COc1cc(C2C(C#N)=C(C)NC(C)=C2C#N)cc(OC)c1OC,2.0,-23.3,2.7,33.3,-5.1
COc1ccc(C(CC(=O)O)NC(=O)c2ccccc2)cc1OC (stereo not given),3.0,-15.5,-11.2,-7.0,-7.1
C(=N\c1ncnc2sccc12)/NOCc1ccccc1,-0.9,70.1*,-3.2,3.3,2.4
CCCOCC(O)CCc1n[nH]c(=S)n1-c1ccccc1 (stereo not given),3.2,nt,nt,28.6,-2.8
Cc1ccc(C(NC(=O)C(C)C)c2cc([N+](=O)[O-])c3cccnc3c2O)cc1 (stereo not given),1.8,85.8*,-3.4,-126.7,3.7
Cc1c(Cl)cccc1NC(=S)N1CCC(N(C)CC2CCCO2)CC1 (stereo not given),-0.5,nt,nt,20.0,-2.9
CC(C)=CC(=O)Nc1nc2ccc([N+](=O)[O-])cc2s1,4.4,nt,nt,23.5,-5.6
CC(=O)c1cnc(-c2ccccc2Cl)s1,1.5,nt,nt,76.9*,4.1
CC(C)(C)OC(=O)N1CCC(c2cc(-c3cccs3)n[nH]2)CC1,-1.5,nt,nt,nt,-3.5
CC(C)NC(=S)N/N=C/c1sc(N2CCCCC2)nc1-c1cccs1,1.2,-21.1,-4.8,-17.9,0.0
O=C(O)c1cc2c(ccc3ccccc32)oc1=O,-1.5,66.8*,-10.5,-192.9,-0.9
NC(=O)c1cccnc1Nc1cccc(F)c1,-0.8,-3.8,-4.7,86.7*,-1.2
COc1ccc(-c2nc3ccccc3c(=O)n2N)cc1,0.8,-4.4,-21.9,34.3,-1.5
O=C(Cn1c(=O)oc2ccccc21)c1ccccc1,0.3,-39.5,-5.5,72.6*,2.5
NS(=O)(=O)c1ccc(NS(=O)(=O)c2ccc(NC(=S)Nc3ccccc3)cc2)cc1,0.2,-5.7,-0.4,6.2,-1.1
O=C(NCc1ccco1)C(c1cccs1)N(Cc1ccccc1)C(=O)Cn1nnc2ccccc21 (stereo not given),5.4,-84.9,-9.8,nt,-1.1
Cc1ccc(C(=O)NNC(=S)NC(=O)c2ccc(Cl)cc2)cc1,1.1,-32.3,95.0*,0.0,0.1
CC(C)N(Cc1nc(-c2ccccc2)no1)S(=O)(=O)c1ccccc1,5.1,-1.0,-7.3,nt,-6.1
Cc1ccc2nc(N3CCN(c4ccccc4F)CC3)c(C=O)c(=O)n2c1,1.1,nt,nt,nt,2.7
